Active and inactive are the calls of the source. The rule behind the calls is not given here.

The target in experiment [1] is T1, Stimulator of interferon genes protein (Homo sapiens, UniProt Q86WV6). The experiment in a line: Agonist activity at wild type human STING expressed in baculovirus infected Sf21 insect cells.
Experiment [2] deals with Stimulator of interferon genes protein (Homo sapiens, UniProt Q86WV6, G230A/R293Q/R71H). In words: Agonist activity at human STING HAQ expressed in baculovirus infected Sf21 insect cells.
Chain of Stimulator of interferon genes protein (Homo sapiens, UniProt Q86WV6, G230A/R293Q/R71H) (Q86WV6 whole entry R71H/G230A/R293Q): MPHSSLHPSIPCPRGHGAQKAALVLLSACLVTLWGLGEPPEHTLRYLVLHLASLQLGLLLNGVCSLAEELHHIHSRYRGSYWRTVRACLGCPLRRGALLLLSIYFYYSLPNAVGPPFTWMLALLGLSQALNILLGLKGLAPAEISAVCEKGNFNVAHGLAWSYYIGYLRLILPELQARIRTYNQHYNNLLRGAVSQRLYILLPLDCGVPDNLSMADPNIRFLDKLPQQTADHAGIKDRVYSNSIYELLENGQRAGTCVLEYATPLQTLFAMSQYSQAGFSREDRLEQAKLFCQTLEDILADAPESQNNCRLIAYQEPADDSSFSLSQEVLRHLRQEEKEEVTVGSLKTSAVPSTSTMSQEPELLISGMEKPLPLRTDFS
Experiment [3] addresses T1, Stimulator of interferon genes protein. The experiment in a line: Activation of STING in human THP1-Dual cells assessed as increase in TBK1/IRF3 phosphorylation measured after 4 hrs by Western blot analysis. The experiment is classed as cell-based. The conditions noted are these: filed as activator, dose 3.3-30 µM. The gist of the method: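 THP1-Dual cells (8 × 10⁵/well) treated at 3.3, 10 and 30 μM for 4 h, then lysed in SDS sample buffer and boiled. Lysates run on 10% SDS-PAGE and transferred to nitrocellulose. Blots probed for TBK1, phospho-TBK1 Ser172, IRF3, phospho-IRF3 Ser396 and GAPDH, with HRP secondaries and ECL detection.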
Background: In western blotting, separated proteins are transferred to a membrane and probed.

Experiment [4] has as its system RAW-Lucia ISG-KO-STING. In words: Effect on ISG expression in mouse RAW-Lucia ISG-KO-STING cells at 0.005 to 10 uM measured after 24 hrs. The conditions noted are these: dose 0.005-10 µM. Format: functional, cell-based. A digest of the protocol: (§1)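 Reporter cells (1 × 10⁵ cells/well) exposed to compound for 24 h at 37 °C in 5% CO₂. Secreted luciferase ISG reporter in 20 μL supernatant read by luminescence with QUANTI-Luc reagent. Activity expressed as fold change versus control.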

Experiment [5] addresses T2, Stimulator of interferon genes protein (Mus musculus) (UniProt Q3TBT3).
T2 sequence (whole entry): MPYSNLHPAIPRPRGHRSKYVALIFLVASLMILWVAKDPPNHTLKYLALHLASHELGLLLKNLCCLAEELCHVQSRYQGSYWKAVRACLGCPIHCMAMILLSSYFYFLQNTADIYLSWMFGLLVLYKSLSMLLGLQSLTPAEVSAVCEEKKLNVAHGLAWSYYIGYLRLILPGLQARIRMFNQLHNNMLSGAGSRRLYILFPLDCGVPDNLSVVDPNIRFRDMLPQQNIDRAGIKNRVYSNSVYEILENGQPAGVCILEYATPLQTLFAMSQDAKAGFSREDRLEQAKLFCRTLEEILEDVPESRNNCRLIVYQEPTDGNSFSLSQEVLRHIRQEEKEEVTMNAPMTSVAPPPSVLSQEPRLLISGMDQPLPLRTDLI
In words: Activation of mouse STING expressed in RAW-Lucia ISG cells at 50 uM incubated for 24 hrs by QUANTI-Luc luciferase reporter gene assay relative to control. The conditions noted are these: filed as activator. (A reporter such as luciferase makes a cellular process visible.)

The species named for experiment [6] is Homo sapiens. The experiment in a line: Binding affinity to human STING 293Q mutant assessed as thermal stability by measuring melting temperature […] differential scanning fluorimetry (reference value: 46.25 degreeC). The conditions noted are these: filed as activator. A digest of the protocol:
(§2)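 Thermal shift by DSF: 5 μM STING protein, 50 μM compound and 10× SYPRO Orange in 10 mM HEPES pH 7.5, 150 mM NaCl. Samples heated from 30 to 80 °C at 0.5 °C/min. Tm taken as the temperature of median fluorescence between onset and maximum; n = 3.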

Experiment [7] relates to CT26. The experiment in a line: Antitumor activity against mouse CT26 cells inoculated in BALB/c mouse assessed as inhibition of tumor growth at 500 ug, IT(Intratumoral) administered on day 1,4 and 7 post inoculation. The conditions noted are these: dose 500.0 µg, time 7.0 day. Format: functional. The gist of the method: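 BALB/c mice with subcutaneous CT26 tumors (5 × 10⁵ cells, right armpit; n = 6) given 500 μg intratumorally on days 1, 4 and 7 at about 50–100 mm³. Tumor volume ((a × b²)/2) and body weight measured twice weekly.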

Experiment [8] relates to Stimulator of interferon genes protein (Homo sapiens), Q86WV6 [UNDEFINED MUTATION]. The experiment in a line: Binding affinity to human STING R232 mutant assessed as thermal stability by measuring melting temperature […] differential scanning fluorimetry (reference value: 38.75 degreeC). The conditions noted are these: filed as activator. A digest of the protocol:
as §2

Experiment [9] deals with T1, Stimulator of interferon genes protein. The experiment in a line: Activation of STING in human THP1-Dual cells assessed as increase in IFNbeta secretion at 10 uM measured after 24 hrs by ELISA. The experiment is classed as cell-based. The conditions noted are these: filed as activator. A digest of the protocol:
(§3)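 THP1-Dual cells seeded at 10⁵ cells/well and treated for 24 h. Human IP-10 and IFN-β in supernatant quantified by ELISA kits. Concentration (pg/mL) derived from a standard curve.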

For experiment [10] the target is unchanged. The experiment in a line: Activation of STING in human THP1-Dual cells assessed as induction of NF-KB signaling measured after 24 hrs by Quanti-Blue reagent based assay. Format: cell-based. The conditions noted are these: filed as activator, dose 0.005-10 µM. The gist of the method: (§4)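 THP1-Dual cells (1 × 10⁵/well) treated for 24 h. Supernatant (20 μL) incubated 1 h at 37 °C with QUANTI-Blue, then absorbance read at 650 nm. Fold change calculated relative to vehicle control.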

The species entered for experiment [11] is Homo sapiens. The experiment in a line: Binding affinity to human STING H232 mutant assessed as thermal stability by measuring melting temperature […] differential scanning fluorimetry (reference value: 39.5 degreeC). The conditions noted are these: filed as activator. The gist of the method:
as §2
(Differential scanning fluorimetry follows unfolding on heating by fluorescence.)

The test system of experiment [12] is 4T1. In words: Antitumor activity against mouse 4T1 cells and CT26 cells co-inoculated in orthotopic BALB/c mouse assessed as supression of tumor growth at 10 mg/kg, iv administered on day 1,4 and 7 post inoculation. The experiment is classed as functional, organism-based. The conditions noted are these: time 7.0 day, in the assay text read “4T1 cells inoculated” for “4T1 cells and CT26 cells co-inoculated”. A digest of the protocol:
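BALB/c mice bearing orthotopic 4T1 tumors (5 × 10⁵ cells in the breast fat pad; n = 5) dosed iv at 10 mg/kg on days 1, 4 and 7 once tumors reached about 50–100 mm³. Tumor volume calculated as (a × b²)/2 and, with body weight, measured twice weekly.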

The target in experiment [13] is T1, Stimulator of interferon genes protein. The experiment in a line: Activation of STING in human THP1-Dual cells assessed as increase in IP-10 secretion at 0.01 to 10 uM measured after 24 hrs by ELISA. Format: cell-based. The conditions noted are these: filed as activator, dose 0.01-10 µM. A digest of the protocol: as §3
The species entered for experiment [14] is Mus musculus. The experiment in a line: Binding affinity to mouse STING mR231 mutant assessed as thermal stability by measuring melting temperature […] differential scanning fluorimetry (reference value: 42 degreeC). The conditions noted are these: filed as activator. The gist of the method:
as §2

The subject of experiment [15] is Stimulator of interferon genes protein (Homo sapiens), Q86WV6 [UNDEFINED MUTATION]. The experiment in a line: Activation of STING H232 in human 293-Dual hSTING-R232 cells assessed as induction of ISG signaling measured after 24 hrs. Format: cell-based. The conditions noted are these: filed as activator, dose 0.005-10 µM. The gist of the method: as §1
The test system of experiment [16] is 293-Dual hSTING-H232. The experiment in a line: Activation of STING H232 in human 293-Dual hSTING-H232 cells assessed as induction of ISG signaling measured after 24 hrs. The conditions noted are these: filed as activator, dose 0.005-10 µM. Format: cell-based. A digest of the protocol:
as §1

In experiment [17] the target is T1, Stimulator of interferon genes protein. The experiment in a line: Activation of human STING (139 to 379 residues) expressed in THP1-Blue ISG cells at 10 uM incubated for 24 hrs by quanti-blue SEAP reporter gene assay relative to control. The conditions noted are these: filed as activator. Format: cell-based. A digest of the protocol: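 THP1-Blue-ISG cells (1 × 10⁵/well) treated for 24 h; single-concentration screen at 10 μM. SEAP ISG reporter in 20 μL supernatant read with QUANTI-Blue at 650 nm. Activation given as fold over control, averaging at least two experiments.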

Experiment [18] concerns Stimulator of interferon genes protein (Homo sapiens), Q86WV6 [R71H,G230A,R293Q]. The experiment in a line: Binding affinity to human STING HAQ mutant assessed as thermal stability by measuring melting temperature […] differential scanning fluorimetry (reference value: 37.25 degreeC). The conditions noted are these: filed as activator. A digest of the protocol: as §2
Chain of Stimulator of interferon genes protein (Homo sapiens), Q86WV6 [R71H,G230A,R293Q] (Q86WV6 whole entry R71H/G230A/R293Q): as the sequence (Q86WV6 whole entry R71H/G230A/R293Q) above

The target in experiment [19] is T1, Stimulator of interferon genes protein. In words: Activation of STING in human THP1-Dual cells assessed as induction of ISG signaling measured after 24 hrs by Quanti-Blue reagent based assay. The conditions noted are these: filed as activator, dose 0.005-10 µM. The experiment is classed as cell-based. The gist of the method:
as §4

Experiment [20] deals with THP1-Dual KO-STING. In words: Effect on ISG expression in human THP1-Dual KO-STING cells at 10 uM measured after 24 hrs. Format: functional, cell-based. The gist of the method: as §1
For experiment [21], the system named is CT26. In words: Antitumor activity against mouse CT26 cells inoculated in BALB/c mouse assessed as inhibition of tumor growth IT(Intratumoral) administered on day 1,4 and 7 post inoculation. The conditions noted are these: time 7.0 day.

T1 sequence (Q86WV6 whole entry): as the sequence (Q86WV6 whole entry R71H/G230A/R293Q) above, with H71R, A230G, Q293R counted along it
Chain of Stimulator of interferon genes protein (Homo sapiens), Q86WV6 [UNDEFINED MUTATION] (Q86WV6 whole entry, looked up, change not shown): as the sequence (Q86WV6 whole entry R71H/G230A/R293Q) above, with H71R, A230G, Q293R counted along it

A word on the EC50: it is the concentration needed to bring the measured effect to its halfway point. Read a high EC50 as a less potent agent. For `COc1cc2cc(C(=O)CCC(=O)O)sc2cc1OC`, the values for the EC50 in experiment [1] and in experiment [2] were 24 µM and 8.3 µM, respectively.

Regarding `CCn1nc(C)cc1C(=O)/N=c1\[nH]c2cc(-c3ncn[nH]3)cc(OC)c2n1C/C=C/Cn1/c(=N/C(=O)c2cc(C)nn2CC)[nH]c2cc(C(N)=O)cc(OCCCN3CCOCC3)c21`, the Activity result in experiment [3], in experiment [10], in experiment [15], in experiment [16] and in experiment [19] was “Dose-Dependent Effect” each time. Moreover, the outcome in experiment [4] and in experiment [20] was inactive. The fold change (FC) stood at 3.2 in experiment [5] and 19.2 in [17]. Moreover, the Tm came to 46.8 °C in experiment [6]; 45.5 °C in experiment [8]; 46.8 °C in [11]; 52.8 °C in [14]; 45.8 °C in experiment [18]. Besides, the inhibition entry in experiment [7] and in [12] was “Active” in each case. The outcome in [9] and in [13] was Active.

Consider `Cc1ccc2c(=O)c3cccc(CC(=O)O)c3oc2c1C`, for which the inhibition entry in [21] was “Active”.

The values are drawn from ChEMBL document CHEMBL4808161, “Structure-Activity Relationship Study of Amidobenzimidazole Analogues Leading to Potent and Systemically Administrable Stimulator of Interferon Gene (STING) Agonists” (J Med Chem, 2021).
